# The source made the active and inactive calls. The calls are words filed in the database; no cut-off is given here.
# Experiments:
# [1] = test system: Mycobacterium tuberculosis; assay: Antimycobacterial activity against Mycobacterium tuberculosis H37Ra at 100 ug/mL after 24 to 48 hrs by MABA; assay type: functional
# Summary of the method: (§1)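 Compounds in DMSO (100× highest final concentration), diluted in 7H9GC; tested at 100, 50, 10 and 1 µg/mL in triplicate, three experiments. Frozen inoculum diluted in 7H9GC. Read visually and spectrophotometrically. […], mean given. Visual MIC = lowest concentration preventing blue-to-pink change.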
# [2] = test system: Mycobacterium tuberculosis; assay: Antimycobacterial activity against Mycobacterium tuberculosis H37Ra at 50 ug/mL after 24 to 48 hrs by MABA; assay type: functional; summary of the method: as §1
# [3] = test system: Mycobacterium tuberculosis; assay: Antimycobacterial activity against Mycobacterium tuberculosis H37Ra at 10 ug/mL after 24 to 48 hrs by MABA; assay type: functional; summary of the method: as §1
# Mycobacterium avium [4] = assay: Antimycobacterial activity against Mycobacterium avium ATCC 25291 at 100 ug/mL after 24 to 48 hrs by MABA; assay type: functional; summary of the method: as §1
# Mycobacterium avium [5] = assay: Antimycobacterial activity against Mycobacterium avium ATCC 25291 at 50 ug/mL after 24 to 48 hrs by MABA; assay type: functional; summary of the method: as §1
# Mycobacterium avium [6] = assay: Antimycobacterial activity against Mycobacterium avium ATCC 25291 at 10 ug/mL after 24 to 48 hrs by MABA; assay type: functional; summary of the method: as §1
# Staphylococcus aureus = assay: Antibacterial activity against Staphylococcus aureus up to 100 ug/ml after 16 to 20 hrs by broth microdilution method; assay type: functional, organism-based
# [7] = test system: Staphylococcus epidermidis; assay: Antibacterial activity against Staphylococcus epidermidis up to 100 ug/ml after 16 to 20 hrs by broth microdilution method; assay type: functional, organism-based
# Enterococcus faecalis = assay: Antibacterial activity against Enterococcus faecalis up to 100 ug/ml after 16 to 20 hrs by broth microdilution method; assay type: functional, organism-based
# Bacillus subtilis = assay: Antibacterial activity against Bacillus subtilis up to 100 ug/ml after 16 to 20 hrs by broth microdilution method; assay type: functional, organism-based
# Streptococcus pneumoniae = assay: Antibacterial activity against Streptococcus pneumoniae up to 100 ug/ml after 16 to 20 hrs by broth microdilution method; assay type: functional, organism-based
# Salmonella typhimurium = assay: Antibacterial activity against Salmonella Typhimurium up to 100 ug/ml after 16 to 20 hrs by broth microdilution method; assay type: functional, organism-based; conditions: Salmonella enterica subsp. enterica serovar Typhimurium
# Escherichia coli = assay: Antibacterial activity against Escherichia coli up to 100 ug/ml after 16 to 20 hrs by broth microdilution method; assay type: functional, organism-based
# Proteus vulgaris = assay: Antibacterial activity against Proteus vulgaris up to 100 ug/ml after 16 to 20 hrs by broth microdilution method; assay type: functional, organism-based
# Pseudomonas aeruginosa = assay: Antibacterial activity against Pseudomonas aeruginosa up to 100 ug/ml after 16 to 20 hrs by broth microdilution method; assay type: functional, organism-based
# HepG2 = assay: Toxicity against HepG2 cells; assay type: functional, cell-based; conditions: Homo sapiens
# Mycobacterium avium [8] = assay: Antimycobacterial activity against Mycobacterium avium ATCC 25291 at 2 ug/mL after 24 to 48 hrs by MABA; assay type: functional
# Mycobacterium avium [9] = assay: Antimycobacterial activity against Mycobacterium avium ATCC 25291 at 1 ug/mL after 24 to 48 hrs by MABA; assay type: functional; summary of the method: as §1
# [10] = test system: Mycobacterium tuberculosis; assay: microbe, parasite or virus in culture; conditions: H37Ra
Structure (SMILES),inhibition at 100 µg/mL [1] [%],inhibition at 50 µg/mL [2] [%],inhibition at 10 µg/mL [3] [%],inhibition at 100 µg/mL (Mycobacterium avium [4]) [%],inhibition at 50 µg/mL (Mycobacterium avium [5]) [%],inhibition at 10 µg/mL (Mycobacterium avium [6]) [%],Activity (Staphylococcus aureus),Activity [7],Activity (Enterococcus faecalis),Activity (Bacillus subtilis),Activity (Streptococcus pneumoniae),Activity (Salmonella typhimurium),Activity (Escherichia coli),Activity (Proteus vulgaris),Activity (Pseudomonas aeruginosa),Activity (HepG2),inhibition at 2 µg/mL (Mycobacterium avium [8]) [%],inhibition at 1 µg/mL (Mycobacterium avium [9]) [%],inhibition at 1 µg/mL [10] [%]
C=C(N=[N+]=[N-])c1cn(COCCO)c(=O)[nH]c1=O,100,100,25,50,50,50,inactive,inactive,inactive,inactive,inactive,inactive,inactive,inactive,inactive,Not toxic,–,–,–
CCCCCCCCC#Cc1cn(COC(CO)CO)c(=O)[nH]c1=O,100,100,50,100,25,–,inactive,inactive,inactive,inactive,inactive,inactive,inactive,inactive,inactive,Not toxic,–,–,–
CC[C@H]1OC(=O)[C@H](C)[C@@H](O[C@H]2C[C@@](C)(OC)[C@@H](O)[C@H](C)O2)[C@H](C)[C@@H](O[C@@H]2O[C@H](C)C[C@H](N(C)C)[C@H]2O)[C@](C)(OC)C[C@@H](C)C(=O)[C@H](C)[C@@H](O)[C@]1(C)O [CLARITHROMYCIN],–,–,–,–,–,–,–,–,–,–,–,–,–,–,–,–,95,–,–
CCCCCCCCCCC#Cc1cn(COC(CO)CO)c(=O)[nH]c1=O,100,100,50,100,25,–,inactive,inactive,inactive,inactive,inactive,inactive,inactive,inactive,inactive,Not toxic,–,–,–
CO[C@H]1/C=C/O[C@@]2(C)Oc3c(C)c(O)c4c(O)c(c(/C=N/N5CCN(C)CC5)c(O)c4c3C2=O)NC(=O)/C(C)=C\C=C\[C@H](C)[C@H](O)[C@@H](C)[C@@H](O)[C@@H](C)[C@H](OC(C)=O)[C@@H]1C [RIFAMPIN],–,–,–,–,–,–,–,–,–,–,–,–,–,–,–,–,90,100,100
[N-]=[N+]=NC(CCl)c1cn(COCCO)c(=O)[nH]c1=O (stereo unspecified),100,100,50,100,100,50,inactive,inactive,inactive,inactive,inactive,inactive,inactive,inactive,inactive,Not toxic,–,–,–

# From ChEMBL document CHEMBL1146361, “Studies on acyclic pyrimidines as inhibitors of mycobacteria” (Bioorg Med Chem, 2007)
